Results of several laboratories.
Target: Serine/threonine-protein kinase PLK3 (PLK3, Homo sapiens, UniProt Q9H4B4)

| Structure (SMILES) | observed | technique | tested at | remaining binding [%] |
| --- | --- | --- | --- | --- |
| CCOCCn1cc(C(=O)Nc2ccc(-n3nc(-c4cccnc4)cc3C(F)(F)F)cn2)ccc1=O | cell-free assay | competition with immobilised ligand | 1 µM | 84 |
| COc1cnc(Nc2cccc(S(N)(=O)=O)c2)nc1N1CCN(c2ccccc2)C(=O)C1 | binding | competition with immobilised ligand | 1 µM | 63 |
| CN(C)c1nccc(-c2cnc3ncccn23)n1 | binding |  | 1 µM | 66 |
| O=C(NCC1CCOCC1)c1n[nH]cc1NC(=O)c1c(F)cccc1F | binding | competition with immobilised ligand | 1 µM | 89 |
| CS(=O)(=O)c1cc(C2(NC(=O)c3cncc4c3cnn4-c3ccc(F)cc3)CC2)ccn1 | cell-free assay | competition with immobilised ligand | 1 µM | 68 |
| C[C@@H]1CN(c2ccc3ncc(-c4ccc5[nH]nc(C6CC6)c5c4)n3n2)C[C@H](C)O1 | binding | competition with immobilised ligand | 50 nM | 78 |
| O=C(NCCCN1CCOCC1)c1ccc(Nc2nccc(-c3cc4ccccc4s3)n2)cc1 | binding | competition with immobilised ligand | 1 µM | 42 |
| CN(C)c1nccc(-c2cnn3ncccc23)n1 | binding |  | 1 µM | 83 |
| C[C@@H]1CN(c2cc(-c3n[nH]c4ccc(OC5(C)CC5)cc34)ncn2)C[C@H](C)O1 | cell-free assay | competition with immobilised ligand | 0.1 µM | 84 |
| c1cncc(-c2cccc(Nc3nccc(NC4CCCCC4)n3)c2)c1 | binding | competition with immobilised ligand | 10 µM | 78 |
| C=CC(=O)N1CCC(C(=O)NCC(=O)N2CCN(c3nc(-c4cnc(N)nc4C(F)F)nc(N4CCOCC4)n3)CC2)CC1 | binding | competition with immobilised ligand | 1 µM | 58 |
| CN([C@@H]1CCc2c(CC(=O)O)c3ccccc3n2C1)S(=O)(=O)c1ccc(F)cc1 | cell-free assay | competition with immobilised ligand | 1 µM | 85 |
| N[C@H]1CCN(c2nccc(-c3cnn4ncccc34)n2)C1 | binding |  | 1 µM | 83 |
| CC(=O)N1CCC(c2ccc(C(=O)NC3=NCCN3)cc2C(F)(F)F)CC1 | cell-free assay | competition with immobilised ligand | 1 µM | 78 |
| O=C(c1ccc(Nc2nccc(-c3cc4ccccc4s3)n2)cc1)N1CCC(N2CCCC2)CC1 | binding | competition with immobilised ligand | 1 µM | 81 |
| c1cnn2ncc(-c3ccnc(N4CCC45COC5)n3)c2c1 | binding |  | 1 µM | 79 |
